TRAIL sens C8 = sensitizes caspase-8 expressing cells to TRAIL; NB7+C8 cells + TRAIL, ATPlite viability luminescence; inhibition (viability loss, TRAIL sensitization), % at 10 µM; 360,000 compounds, 1% hits;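 active = compounds causing at least 50% loss of cell viability in the single-dose screen, relative to plate controls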
STAT3 inh = inhibitors of IL-6 induced STAT3 signaling; U3A cells, IL-6 STAT3-luciferase reporter, luminescence; host cell line lacks STAT1; inhibition, % at 5.5 µM; 190,000 compounds, 0.89% hits; AID 862;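 active = inhibition above the mean inhibition across all screened compounds plus 3 SD, cut at about 44% in these data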;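 also: 0% = DMSO only wells and 100% = 100 µM nifuroxazide control wells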
PPC-1+TRAIL kill = PPC-1 cancer cell killing with TRAIL present. PPC-1 cells + TRAIL, ATPLite viability luminescence. cell killing (% activity), % at 4 µM or 5 µM. 220,000 compounds, 0.41% hits. AID 1443;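 active = cell killing above 50% in the first pass at 4 µM, then a duplicate retest at 5 µM averaging 50% or more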;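 also: plate controls were cells with TRAIL plus DMSO for no effect and medium-only wells lacking cells for full effect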
FLuc act counter = firefly luciferase counter-screen for stimulation assays. P08659. ATPlite luciferase biochemical, luminescence, 10 min; 0 = ATP-free wells, 1 = DMSO control. activation factor at 10 µM. 200,000 tested, under 10 active. AID 1027;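 active = luciferase activation factor, scaled between plate controls, of at least 2 with compound at 10 µM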
Target sequence (P08659 whole entry, looked up): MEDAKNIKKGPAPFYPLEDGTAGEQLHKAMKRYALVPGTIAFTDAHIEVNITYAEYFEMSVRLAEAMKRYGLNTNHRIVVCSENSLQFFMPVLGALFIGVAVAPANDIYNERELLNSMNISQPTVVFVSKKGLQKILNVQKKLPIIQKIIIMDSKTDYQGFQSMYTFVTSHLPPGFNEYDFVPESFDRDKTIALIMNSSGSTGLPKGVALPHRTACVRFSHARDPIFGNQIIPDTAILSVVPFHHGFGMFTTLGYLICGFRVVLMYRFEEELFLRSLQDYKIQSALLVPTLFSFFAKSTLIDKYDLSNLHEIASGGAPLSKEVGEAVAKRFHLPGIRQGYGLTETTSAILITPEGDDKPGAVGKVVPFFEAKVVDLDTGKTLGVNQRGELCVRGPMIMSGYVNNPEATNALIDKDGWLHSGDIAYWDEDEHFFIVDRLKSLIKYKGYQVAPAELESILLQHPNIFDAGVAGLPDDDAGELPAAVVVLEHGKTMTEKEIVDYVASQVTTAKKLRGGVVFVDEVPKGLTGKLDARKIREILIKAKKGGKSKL
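assay system = Luciferase/luciferin detection reagent, cell-free biochemical luciferase assay | also added = ATP substrate | times = 10 min post-reagent at room temperature | measured by = luminescence from luciferase reaction | measure = luciferase activation, seen as luminescence increase over controls | benchmarks = low control with PBS replacing ATP, high control enzyme plus ATP without compound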
HSP90 refold inh = inhibitors of HSP90 luciferase refolding in rabbit reticulocyte lysate; luciferase refolding luminescence, 3 h; inhibition, % at 5.6 µM; 290,000 compounds, 0.91% hits;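 active = inhibition above the screen-wide mean plus 3 SD, computed separately per campaign, cut at about 16% in these data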;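 also: 0% = DMSO wells and 100% = 60 µM geldanamycin wells; inhibitors lower the luminescence because luciferase stays unfolded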
FLuc inh counter = inhibits firefly luciferase, flagging false hits in luciferase inhibition screens. ATPLite firefly luciferase biochemical luminescence, 10 min. 200,000 compounds, 1.5% hits. inhibition, % at 10 µM. P08659;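 active = inhibition above about 50% when tested at 10 µM, limit read from the data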
Active calls of the source: *; · = no result given. Rows were chosen to be rich in hits. Some 2.2% of all compounds tested hit in one or more screens of this group.

SMILES | TRAIL sens C8 | STAT3 inh | PPC-1+TRAIL kill | FLuc act counter | HSP90 refold inh | FLuc inh counter
CN(C)c1ccc(/C=N/NC(=O)c2cnc3ccccc3c2)cc1 | 6 | · | 6 | · | -3 | ·
Cc1ccc(NC(=O)C2C(=O)N(C)c3ccccc32)cc1 (configuration not stated) | -5 | -8 | 27 | 0.2 | -3 | 76*
N#C/C(=C/c1ccc2c(c1)OCO2)C(=O)Nc1ccc(O)cc1 | 22 | 11 | 0 | 0.4 | 0 | 60*
CCN(CC)S(=O)(=O)c1ccc(NN=c2c(=O)c3ccccc3c2=O)cc1 | 6 | · | 13 | · | 2 | ·
COc1ccc(C(=O)O/N=C(\N)Cc2ccc(Cl)cc2)cc1OC | 94* | 10 | 6 | 1.1 | 3 | -5
CCN(CC)C(=O)C1CCCN(C(=O)c2ccc3nc(-c4cccc(OC)c4)oc3c2)C1 (configuration not stated) | 3 | · | · | · | · | ·
O=C(Nc1nc(-c2cccs2)cs1)c1ccco1 | -3 | 2 | 26 | 0.5 | 0 | 53*
NC(N)=Nc1ccc(C=C2C=Cc3ccccc32)cc1 | 87* | · | · | · | · | ·
Cc1nn(-c2ccccc2)c(Cl)c1C1C(C#N)=C(N)Oc2c1c(C)nn2-c1ccccc1 (configuration not stated) | -3 | -6 | 20 | 1.1 | -3 | -10
COc1ccc(-c2cn3cccnc3n2)cc1NS(=O)(=O)c1ccccc1 | -10 | 18 | 18 | 0.9 | 3 | 10
CCOC(=O)[C@]12CCC=C1N(Cc1ccco1)C(=O)[C@H](CC(=O)NCCCN1CCCC1=O)C2 | 13 | · | · | · | · | ·
O=C(Nc1ccccc1)c1ccc2ccccc2n1 | 27 | -49 | 31 | 0.5 | 6 | 52*
COc1ccc(C(=O)O/N=C(\N)Cc2ccc(Cl)c(Cl)c2)cc1OC | 25 | 9 | 0 | 1 | 6 | -3
CCN(CC)c1ccc(/C=N/NC(=O)c2ccoc2C)c(O)c1 | 44 | · | 41 | · | 7 | ·
CC(=O)Nc1ccc(NC(=O)Cn2cnc3c(cnn3C(C)(C)C)c2=O)cc1 | · | -10 | 7 | 1.1 | -3 | -5
Cc1ccc(N2C(N)=NC(N)=NC2(C)C)c(C)c1 | 72* | 9 | -30 | 1 | 0 | -3
CCOc1ccc(C(=O)Nc2nc3ccccc3[nH]2)cc1OCC | 2 | 37 | 9 | 0.9 | -3 | 6
CC(O)CNCCCOc1ccccc1OCc1ccccc1 (configuration not stated) | -7 | 9 | 2 | 1 | 17* | 0
COc1cccc(-c2nnc(N)o2)c1 | 9 | · | -2 | · | -4 | ·
C[n+]1ccc(C(=O)Nc2ccccc2Cl)cc1 | -6 | · | · | · | 4 | ·
CCOC(=O)COn1c(=O)c(-c2cc3ccccc3o2)[n+]([O-])c2ccccc21 | 39 | -63 | 29 | 0.5 | -2 | 52*
COc1cccc(-c2nnc(-c3ccco3)o2)c1 | 20 | 9 | 18 | 0.5 | 7 | 54*
O=[N+]([O-])c1ccccc1S(=O)(=O)N1CCSCC1 | -5 | · | · | · | · | ·
O=C(/C=C/c1ccccc1)C1C(=O)c2ccccc2C1=O | 87* | -8 | 37 | 0 | 0 | 95*
CCn1c(CC(=O)Nc2ccc(C)cc2)n[nH]c1=S | -9 | 10 | 6 | 1 | -3 | -1
SMILES | TRAIL sens C8 | STAT3 inh | PPC-1+TRAIL kill | FLuc act counter | HSP90 refold inh | FLuc inh counter
C=C1CC(COc2cc(=O)oc3ccccc23)(c2ccccc2)OC1=O (configuration not stated) | 93* | · | · | · | · | ·
Fc1cccc(CSc2nc3ccncc3[nH]2)c1 | 58* | -1 | 41 | 0.2 | 4 | 78*
CCc1cc2c(=O)[nH]c(-c3ccccn3)nc2s1 | 53* | 3 | 60* | 0.6 | 3 | 37
CC(C)n1c(SCC(=O)N2CCN(C)CC2)nc2c1c(=O)n(C)c(=O)n2C | -7 | · | · | · | -1 | ·
Cc1ccc(-c2nn3c(C)nnc3s2)cc1NC(=O)c1ccc(-c2ccc(Cl)cc2Cl)o1 | 60* | 8 | -15 | 1 | 2 | 4
O=c1cc(CCl)[nH]c2nc3ccccc3n12 | -1 | · | -7 | · | 1 | ·
O=[N+]([O-])c1cc(S(=O)(=O)Oc2ccccc2)ccc1Cl | 58* | · | · | · | · | ·
N#Cc1c(C#N)c(SSc2c(C#N)c(C#N)c(N)n2-c2ccccc2)n(-c2ccccc2)c1N | 79* | · | · | · | · | ·
COc1ccccc1N1CCN(Cc2ccc(O)c3ncccc23)CC1 | 65* | 10 | 31 | 1 | 4 | -4
O=C(C[C@H]1C/C=C\C[C@H](NC(=O)OCC2c3ccccc3-c3ccccc32)C(=O)OC[C@H](Cc2ccccc2)NC1=O)N[C@H](CO)Cc1ccccc1 | 64* | · | · | · | · | ·
COc1ccc2oc(C(=O)Nc3nnc(C)s3)c(C)c2c1 | 70* | · | · | · | · | ·
COc1ccccc1NC(=O)CSc1ccc(-c2ccc(-n3ccnc3)cc2)nn1 | 51* | · | · | · | · | ·
Cc1cccc(CCN(CC(=O)NCc2ccc(F)cc2)C(=O)c2csnn2)c1 | 2 | · | · | · | -3 | ·
Cc1cccc(NC2=C(NC(=O)c3ccccc3)C(=O)c3ccccc3C2=O)c1 | -7 | -25 | 14 | 1 | 6 | 3
O=C(Nc1ccc(-c2nc3ccccc3o2)cc1)c1ccc2c(c1)OCO2 | 4 | 20 | 23 | 1 | 0 | -4
CC(C)OC(=O)c1cccc(-c2ccc(C=O)o2)c1 | 5 | 1 | 33 | 0.9 | -1 | 6
CN(Cc1cccc(C(F)(F)F)c1)C(=O)C1CCC(=O)N(CC2CCCCC2)C1 (configuration not stated) | 9 | · | · | · | -1 | ·
CCOC1=C2[C@@H](CN(S(=O)(=O)c3ccc(C)cc3)[C@H]2c2ccccc2)[C@H]2C(=O)N(Cc3ccccc3)C(=O)[C@H]2C1 | 7 | · | · | · | · | ·
O=C(NCCN1CCCCC1)Nc1cccc(F)c1 | -11 | · | · | · | 16* | ·
Fc1cccc2sc(Nc3nnc(-c4ccco4)o3)nc12 | 41 | -12 | 22 | 0.3 | 7 | 68*
Cc1cc(NCCCCCCCNc2cc(C)nc3cc([N+](=O)[O-])ccc23)c2ccc([N+](=O)[O-])cc2n1 | 58* | · | · | · | · | ·
COc1ccc(N(CC(=O)N2CCC(C(N)=O)CC2)S(=O)(=O)c2ccccc2)cc1 | 11 | · | · | · | -3 | ·
CCOC(=O)C1=CCN(S(=O)(=O)c2ccccc2C)C1c1ccc(Cl)cc1 (configuration not stated) | 59* | · | · | · | · | ·
Cc1ccc(-c2nnc(-c3ccccc3)o2)cc1 | 41 | 20 | 16 | 0.3 | 6 | 67*
CCN(CC)S(=O)(=O)c1ccc(NC(=O)c2ccccc2N(C)S(C)(=O)=O)cc1 | 0 | 5 | 5 | 1.1 | 0 | -8
O=C1c2cccc3c([N+](=O)[O-])ccc(c23)C(=O)N1c1nccs1 | 53* | 6 | -5 | 1.1 | 4 | -6
COC1=CC(=O)c2nc(Cl)ccc2C1=O | 95* | · | · | · | · | ·
